Calls of active or inactive are those of the source. No cut-off for these calls is given here.
Key:
[1] = Inhibition of APH(3')-1a (unknown origin)
Enterococcus faecalis = experiment: Antibacterial activity against NEO-intermediate sensitive Enterococcus faecalis ATCC 29212 at 6.25 uM after 15 to 20 hrs by CLSI protocol based microdilution assay relative to control; type: functional
In short: (§1)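 Single-concentration screen at 6.25 μM against exponential-phase cultures, in duplicate, with NEO as reference. Enterococcus was grown in BHI broth, M. smegmatis in TS broth with 0.05% Tween 80, and all other strains in TS broth. The 1% DMSO water vehicle was added to broth (background) and culture (growth control). Incubation was 37 °C, humidified, 15-20 h. Result is percent growth inhibition.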

Ribosomal RNA A-site [2] = experiment: Displacement of F-NEO from human mitochondrial rRNA-A site after 10 to 20 mins by fluorescence assay relative to NEO; type: nucleic-acid assay; design: concentration or dose not given beside the values
In short: (§2)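 100 nM F-NEO:A-site complex in 10 mM HEPES, 50 mM NaCl, 0.04 mM EDTA, pH 7.0, mixed with ligand and incubated 10-20 min at room temperature. Fluorescence read at ex 485/em 525 nm, in duplicate. Percent binding was computed from the intensities of ligand-treated complex, complex without ligand, and complex with neomycin.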

[3] = Inhibition of AAC(2')-1c (unknown origin)
[4] = system: Staphylococcus epidermidis; experiment: Antibacterial activity against NEO-sensitive Staphylococcus epidermidis 12384 at 6.25 uM after 15 to 20 hrs by CLSI protocol based microdilution assay relative to control; type: functional
In short: as §1

Staphylococcus aureus [5] = experiment: Antibacterial activity against methicillin-resistant Staphylococcus aureus SU-5 at 6.25 uM after 15 to 20 hrs by CLSI protocol based microdilution assay relative to control; type: functional
In short: (§3)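 Exponential-phase cultures were exposed to 6.25 μM compound in duplicate with neomycin as reference, at 37 °C in a humidified incubator for 15-20 h. Broth and culture controls received sterile water with 1% DMSO. Percent growth inhibition was calculated against the growth and background controls.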

Klebsiella pneumoniae = experiment: Antibacterial activity against Klebsiella pneumoniae NR-151410 at 6.25 uM after 15 to 20 hrs by CLSI protocol based microdilution assay relative to control; type: functional
In short: as §1

Homo sapiens [6] = species on record: Homo sapiens; experiment: Displacement of F-NEO from human mitochondrial rRNA-A site A1490G mutant after 10 to 20 mins by fluorescence assay relative to NEO
In short: as §2

Bacillus anthracis = experiment: Antibacterial activity against NEO-sensitive Bacillus anthracis BA852 at 6.25 uM after 15 to 20 hrs by CLSI protocol based microdilution assay relative to control; type: functional
In short: as §3

Homo sapiens [7] = species on record: Homo sapiens; experiment: Displacement of F-NEO from human mitochondrial rRNA-A site C1410U mutant after 10 to 20 mins by fluorescence assay relative to NEO; design: concentration or dose not given beside the values
In short: as §2

[8] = Inhibition of APH(2\")-1a (unknown origin)
Staphylococcus aureus [9] = experiment: Antibacterial activity against NEO-sensitive Staphylococcus aureus harboring NorA mutant at 6.25 uM after 15 to 20 hrs by CLSI protocol based microdilution assay relative to control; type: functional
In short: as §3

Ribosomal RNA A-site [10] = experiment: Displacement of F-NEO from Escherichia coli rRNA-A site after 10 to 20 mins by fluorescence assay relative to NEO; type: nucleic-acid assay; design: concentration or dose not given beside the values
In short: as §2

Ribosomal RNA A-site [11] = experiment: Displacement of F-NEO from human cytosolic rRNA-A site after 10 to 20 mins by fluorescence assay; type: nucleic-acid assay
In short: (§4)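 A 100 nM F-NEO:A-site RNA complex in 10 mM HEPES, 50 mM NaCl, 0.04 mM EDTA, pH 7.0 was titrated with 2-fold dilutions of ligand from 20 to 0.009 μM, or from 60 or 40 μM for weaker ligands. Incubated 10-20 min at room temperature, fluorescence read at ex 485/em 525 nm. IC50 from dose-response curve fit.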

[12] = Inhibition of AAC(6')-1e (unknown origin)
Escherichia coli [13] = experiment: Antibacterial activity against NEO-sensitive Escherichia coli ATCC 25922 at 6.25 uM after 15 to 20 hrs by CLSI protocol based microdilution assay relative to control; type: functional
In short: as §1

Listeria monocytogenes = experiment: Antibacterial activity against NEO-sensitive Listeria monocytogenes ATCC 19115 at 6.25 uM after 15 to 20 hrs by CLSI protocol based microdilution assay relative to control; type: functional
In short: as §1

Enterococcus faecium = experiment: Antibacterial activity against NEO-intermediate sensitive Enterococcus faecium BM4105-RF at 6.25 uM after 15 to 20 hrs by CLSI protocol based microdilution assay relative to control; type: functional
In short: as §1

Escherichia coli [14] = experiment: Antibacterial activity against NEO-sensitive Escherichia coli harboring TolC mutant at 6.25 uM after 15 to 20 hrs by CLSI protocol based microdilution assay relative to control; type: functional
In short: as §3

[15] = Inhibition of Eis (unknown origin)
[16] = Antibacterial activity against NEO-sensitive Enterobacter cloacae 13047 at 6.25 uM after 15 to 20 hrs by CLSI protocol based microdilution assay relative to control; type: functional, Enterobacter cloacae subsp. cloacae, ATCC 13047
In short: as §1

Staphylococcus aureus [17] = experiment: Antibacterial activity against NEO-sensitive Staphylococcus aureus 25923 at 6.25 uM after 15 to 20 hrs by CLSI protocol based microdilution assay relative to control; type: functional
In short: as §1

Staphylococcus aureus [18] = experiment: Antibacterial activity against methicillin-resistant Staphylococcus aureus A960649 at 6.25 uM after 15 to 20 hrs by CLSI protocol based microdilution assay relative to control; type: functional
In short: as §3

Acinetobacter baumannii = experiment: Antibacterial activity against NEO-sensitive Acinetobacter baumannii ATCC 19606 at 6.25 uM after 15 to 20 hrs by CLSI protocol based microdilution assay relative to control; type: functional, ATCC 19606 = CIP 70.34 = JCM 6841
In short: as §1

Ribosomal RNA A-site [19] = experiment: Displacement of F-NEO from human mitochondrial rRNA-A site after 10 to 20 mins by fluorescence assay; type: nucleic-acid assay
In short: as §4

[20] = Inhibition of AAC(3)-4 (unknown origin)
Staphylococcus aureus [21] = experiment: Antibacterial activity against methicillin-resistant Staphylococcus aureus 33591 at 6.25 uM after 15 to 20 hrs by CLSI protocol based microdilution assay relative to control; type: functional
In short: as §3

Ribosomal RNA A-site [22] = experiment: Displacement of F-NEO from Escherichia coli rRNA-A site after 10 to 20 mins by fluorescence assay; type: nucleic-acid assay
In short: as §4

Pseudomonas aeruginosa = experiment: Antibacterial activity against NEO-resistant Pseudomonas aeruginosa 27853 at 6.25 uM after 15 to 20 hrs by CLSI protocol based microdilution assay relative to control; type: functional
In short: as §3

[23] = Displacement of F-NEO from human mitochondrial rRNA-A site C1410U mutant after 10 to 20 mins by fluorescence assay
In short: as §4

Ribosomal RNA A-site [24] = experiment: Displacement of F-NEO from human cytosolic rRNA-A site after 10 to 20 mins by fluorescence assay relative to NEO; type: nucleic-acid assay; design: concentration or dose not given beside the values
In short: as §2

Klebsiella oxytoca = experiment: Antibacterial activity against NEO-sensitive Klebsiella oxytoca HM-625 at 6.25 uM after 15 to 20 hrs by CLSI protocol based microdilution assay relative to control; type: functional
In short: as §1

Staphylococcus aureus [25] = experiment: Antibacterial activity against methicillin-resistant Staphylococcus aureus M0602 at 6.25 uM after 15 to 20 hrs by CLSI protocol based microdilution assay relative to control; type: functional
In short: as §3

NC[C@@H]1O[C@H](O[C@H]2[C@@H](O)[C@H](O[C@@H]3[C@@H](O)[C@H](N)C[C@H](N)[C@H]3O[C@H]3O[C@H](CN)[C@@H](O)[C@H](O)[C@H]3N)O[C@@H]2CNC(=O)Cc2ccc3ccc4cccc5ccc2c3c45)[C@H](N)[C@@H](O)[C@@H]1O
inhibition [1]: Active
Activity (Enterococcus faecalis): 12%
inhibition (Ribosomal RNA A-site [2]): 47%
inhibition [3]: Active
Activity [4]: 15%
Activity (Staphylococcus aureus [5]): inactive
Activity (Klebsiella pneumoniae): 10%
inhibition (Homo sapiens [6]): 22%
Activity (Bacillus anthracis): inactive
inhibition (Homo sapiens [7]): 73%
inhibition [8]: Active
Activity (Staphylococcus aureus [9]): inactive
inhibition (Ribosomal RNA A-site [10]): 33%
IC50 (Ribosomal RNA A-site [11]): 375 nM
inhibition [12]: Active
Activity (Escherichia coli [13]): 7%
Activity (Listeria monocytogenes): inactive
Activity (Enterococcus faecium): 0%
Activity (Escherichia coli [14]): inactive
inhibition [15]: Active
Activity [16]: 0%
Activity (Staphylococcus aureus [17]): 30%
Activity (Staphylococcus aureus [18]): 15%
Activity (Acinetobacter baumannii): 6%
IC50 (Ribosomal RNA A-site [19]): 339 nM
inhibition [20]: Active
Activity (Staphylococcus aureus [21]): 27%
IC50 (Ribosomal RNA A-site [22]): 303 nM
Activity (Pseudomonas aeruginosa): 19%
IC50 [23]: 274 nM
inhibition (Ribosomal RNA A-site [24]): 38%
Activity (Klebsiella oxytoca): 5%
Activity (Staphylococcus aureus [25]): inactive

NC[C@@H]1O[C@H](O[C@H]2[C@@H](O)[C@H](O[C@@H]3[C@@H](O)[C@H](N)C[C@H](N)[C@H]3O[C@H]3O[C@H](CN)[C@@H](O)[C@H](O)[C@H]3N)O[C@@H]2CSCCNC(=O)CCc2ccc3ccc4cccc5ccc2c3c45)[C@H](N)[C@@H](O)[C@@H]1O
inhibition [1]: Active
Activity (Enterococcus faecalis): 10%
inhibition (Ribosomal RNA A-site [2]): 88%
inhibition [3]: Active
Activity [4]: 56%
Activity (Staphylococcus aureus [5]): inactive
Activity (Klebsiella pneumoniae): 18%
inhibition (Homo sapiens [6]): 65%
Activity (Bacillus anthracis): inactive
inhibition (Homo sapiens [7]): 86%
inhibition [8]: Active
Activity (Staphylococcus aureus [9]): inactive
inhibition (Ribosomal RNA A-site [10]): 88%
IC50 (Ribosomal RNA A-site [11]): 204 nM
inhibition [12]: Active
Activity (Escherichia coli [13]): 0%
Activity (Listeria monocytogenes): inactive
Activity (Enterococcus faecium): 26%
Activity (Escherichia coli [14]): inactive
inhibition [15]: Active
Activity [16]: 0%
Activity (Staphylococcus aureus [17]): 29%
Activity (Staphylococcus aureus [18]): 19%
Activity (Acinetobacter baumannii): 8%
IC50 (Ribosomal RNA A-site [19]): 211 nM
inhibition [20]: Active
Activity (Staphylococcus aureus [21]): 16%
IC50 (Ribosomal RNA A-site [22]): 191 nM
Activity (Pseudomonas aeruginosa): 10%
IC50 [23]: 147 nM
inhibition (Ribosomal RNA A-site [24]): 91%
Activity (Klebsiella oxytoca): 14%
Activity (Staphylococcus aureus [25]): inactive
